# Experimental data as given in ChEMBL document CHEMBL3621107, “Ring fusion strategy for synthesis and lead optimization of sulfur-substituted anthra[1,2-c][1,2,5]thiadiazole-6,11-dione derivatives as promising scaffold of antitumor agents” (Eur J Med Chem, 2015).
# How the values were obtained:
# Format in all cases: functional
# NCI-H226 = experiment: Cytotoxicity against human NCI-H226 cells after 48 hrs by SRB assay; details: NCI-H226, 48 h
# Procedure, shortened: (§1)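 Second-stage NCI-60 panel run by the NCI Developmental Therapeutics Program, covering nine tumour subpanels. Five concentrations were tested: 0.01, 0.1, 1, 10 and 100 μM. Percentage growth at each level was plotted against log10 drug concentration. GI50, TGI and LC50 were read from these dose-response curves. Subpanel MID values were divided into the full-panel MID to give selectivity ratios.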
# SK-OV-3 = experiment: Cytotoxicity against human SKOV3 cells after 48 hrs by SRB assay; details: SK-OV-3, 48 h; procedure, shortened: as §1
# A498 = experiment: Cytotoxicity against human A498 cells after 48 hrs by SRB assay; details: A498, 48 h
# Procedure, shortened: (§2)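 NCI-60 human tumour cell panel screen, second stage, run by the NCI Developmental Therapeutics Program. Compounds were tested at five concentrations (0.01, 0.1, 1, 10 and 100 μM). Percentage growth was plotted against log10 concentration for each cell line. GI50, TGI and LC50 were taken from these dose-response curves.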
# KM12 = experiment: Cytotoxicity against human KM12 cells after 48 hrs by SRB assay; details: KM12, 48 h; procedure, shortened: as §2
# [1] = Cytotoxicity against human CNS cancer cells assessed as growth inhibition after 48 hrs by SRB assay; details: Cancer cell lines
# Procedure, shortened: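 NCI-60 five-dose data (0.01–100 μM) were grouped by tumour subpanel. A subpanel mean (MID) of GI50 was computed for the CNS cancer lines. A selectivity ratio was obtained as full-panel MID divided by subpanel MID: 3–6 counts as moderate, >6 as high.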
# A549 = experiment: Cytotoxicity against human A549 cells after 48 hrs by SRB assay; details: A549, 48 h; procedure, shortened: as §2
# SNB-75 = experiment: Cytotoxicity against human SNB75 cells after 48 hrs by SRB assay; details: SNB-75, 48 h
# Procedure, shortened: (§3)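 NCI-60 five-dose study run by NCI DTP at 0.01, 0.1, 1, 10 and 100 µM. Percentage growth at each level was plotted against log10 concentration for each line, and GI50, TGI and LC50 were read from the dose-response curves.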
# NCI-H23 = experiment: Cytotoxicity against human NCI-H23 cells after 48 hrs by SRB assay; details: NCI-H23, 48 h; procedure, shortened: as §1
# HCC 2998 = experiment: Cytotoxicity against human HCC2998 cells after 48 hrs by SRB assay; details: HCC 2998, 48 h; procedure, shortened: as §2
# NCI-H522 = experiment: Cytotoxicity against human NCI-H522 cells after 48 hrs by SRB assay; details: NCI-H522, 48 h; procedure, shortened: as §1
# Malme-3M = experiment: Cytotoxicity against human MALME-3M cells after 48 hrs by SRB assay; procedure, shortened: as §2
# [2] = Cytotoxicity against human melanoma cells assessed as growth inhibition after 48 hrs by SRB assay; details: Melanoma cell
# Procedure, shortened: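 Values come from the NCI-60 five-dose panel (0.01–100 µM). The subpanel MID is the mean GI50 over the lines of that tumour subpanel. The selectivity ratio is the full-panel MID divided by the subpanel MID; 3–6 is rated moderate and >6 high.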
# [3] = Cytotoxicity against human Hs578T cells after 48 hrs by SRB assay; details: Hs-578T; procedure, shortened: as §2
# RPMI-8226 = experiment: Cytotoxicity against human RPMI8226 cells after 48 hrs by SRB assay; details: RPMI-8226, 48 h; procedure, shortened: as §1
# 786-0 = experiment: Cytotoxicity against human 786-0 cells after 48 hrs by SRB assay; details: 786-0, 48 h; procedure, shortened: as §2
# U-251 = experiment: Cytotoxicity against human U251 cells after 48 hrs by SRB assay; details: U-251, 48 h; procedure, shortened: as §3
# SN12C = experiment: Cytotoxicity against human SN12C cells after 48 hrs by SRB assay; procedure, shortened: as §1
# HOP-62 = experiment: Cytotoxicity against human HOP62 cells after 48 hrs by SRB assay; details: HOP-62, 48 h; procedure, shortened: as §2
# RXF 393 = experiment: Cytotoxicity against human RXF393 cells after 48 hrs by SRB assay; details: RXF 393, 48 h; procedure, shortened: as §1
# SR = experiment: Cytotoxicity against human SR cells after 48 hrs by SRB assay; procedure, shortened: as §3
# SF-295 = experiment: Cytotoxicity against human SF295 cells after 48 hrs by SRB assay; details: SF-295, 48 h; procedure, shortened: as §1
# DU-145 = experiment: Cytotoxicity against human DU145 cells after 48 hrs by SRB assay; details: DU-145, 48 h; procedure, shortened: as §2
# LOX IMVI = experiment: Cytotoxicity against human LOXIMVI cells after 48 hrs by SRB assay; procedure, shortened: as §2
# HT-29 = experiment: Cytotoxicity against human HT-29 cells after 48 hrs by SRB assay; details: HT-29, 48 h; procedure, shortened: as §2
# UO-31 = experiment: Cytotoxicity against human UO31 cells after 48 hrs by SRB assay; details: UO-31, 48 h; procedure, shortened: as §3
# PC-3 = experiment: Cytotoxicity against human PC3 cells after 48 hrs by SRB assay; details: PC-3, 48 h; procedure, shortened: as §1
# K562 = experiment: Cytotoxicity against human K562 cells after 48 hrs by SRB assay; details: K562, 48 h; procedure, shortened: as §2
# MCF7 = experiment: Cytotoxicity against human MCF7 cells after 48 hrs by SRB assay; details: MCF7, 48 h; procedure, shortened: as §2
# [4] = read-out: LC50 (the source's name)
structure (smiles),measurement,setting,value
O=C1c2ccccc2C(=O)c2c1cc(SCc1ccccc1)c1nsnc21,GI50,NCI-H226,> 50 µM
same,LC50 (concentration killing 50% of starting cells),NCI-H226,> 50 µM
same,TGI,NCI-H226,35.2 µM
same,GI50,SK-OV-3,13.7 µM
same,LC50,SK-OV-3,> 50 µM
same,TGI,SK-OV-3,18.5 µM
same,GI50,A498,> 50 µM
same,LC50 (concentration killing 50% of cells),A498,> 50 µM
same,TGI,A498,> 50 µM
same,GI50,KM12,19.5 µM
same,LC50 (concentration killing 50% of cells),KM12,> 50 µM
same,TGI,KM12,> 50 µM
same,GI50,[1],9.48 µM
same,GI50,A549,> 50 µM
same,LC50 (concentration killing 50% of cells),A549,> 50 µM
same,TGI,A549,> 50 µM
same,GI50,SNB-75,8.26 µM
same,LC50 (concentration killing 50% of cells),SNB-75,31 µM
same,TGI,SNB-75,16 µM
same,GI50,NCI-H23,8.25 µM
same,LC50,NCI-H23,> 50 µM
same,TGI,NCI-H23,> 50 µM
same,GI50,HCC 2998,> 50 µM
same,LC50,HCC 2998,> 50 µM
same,TGI,HCC 2998,> 50 µM
same,GI50,NCI-H522,8.64 µM
same,LC50 (concentration giving 50% net cell kill),NCI-H522,> 50 µM
same,TGI,NCI-H522,> 50 µM
same,GI50,Malme-3M,11 µM
same,LC50,Malme-3M,44.6 µM
same,TGI,Malme-3M,22.2 µM
same,GI50,[2],10.6 µM
same,GI50,[3],17.3 µM
same,LC50,[3],> 50 µM
same,TGI,[3],> 50 µM
same,GI50,RPMI-8226,8.45 µM
same,LC50,RPMI-8226,> 50 µM
same,TGI,RPMI-8226,33.4 µM
same,GI50,786-0,12.3 µM
same,LC50 (concentration killing 50% of cells),786-0,> 50 µM
same,TGI,786-0,25.4 µM
same,GI50,U-251,6.46 µM
same,LC50,U-251,30.3 µM
same,TGI,U-251,14 µM
same,GI50,SN12C,7.16 µM
same,TGI,SN12C,14.5 µM
same,CC50,SN12C; [4],29.3 µM
same,GI50,HOP-62,10.7 µM
same,LC50,HOP-62,30.4 µM
same,TGI,HOP-62,13.6 µM
same,GI50,RXF 393,7.2 µM
same,LC50 (concentration killing 50% of cells),RXF 393,27.4 µM
same,TGI,RXF 393,14 µM
same,GI50,SR,1990 nM
same,LC50,SR,> 50 µM
same,TGI,SR,13.1 µM
same,GI50,SF-295,> 50 µM
same,LC50,SF-295,> 50 µM
same,TGI,SF-295,> 50 µM
same,GI50,DU-145,10.2 µM
same,LC50,DU-145,38.8 µM
same,TGI,DU-145,19.9 µM
same,GI50,LOX IMVI,5.68 µM
same,TGI,LOX IMVI,12.8 µM
same,CC50,LOX IMVI; [4],29.1 µM
same,GI50,HT-29,> 50 µM
same,LC50,HT-29,> 50 µM
same,TGI,HT-29,> 50 µM
same,GI50,UO-31,7.83 µM
same,LC50,UO-31,43.5 µM
same,TGI,UO-31,18.5 µM
same,GI50,PC-3,10.8 µM
same,LC50 (concentration killing 50% of cells),PC-3,50.1 µM
same,TGI,PC-3,43.4 µM
same,GI50,K562,1470 nM
same,LC50,K562,> 50 µM
same,TGI,K562,6.5 µM
same,GI50,MCF7,8.33 µM
same,LC50 (concentration killing 50% of cells),MCF7,34.7 µM
same,TGI,MCF7,17 µM
